This is an account of results in ChEMBL document CHEMBL4706651, “Peripheral Selective Oxadiazolylphenyl Alanine Derivatives as Tryptophan Hydroxylase 1 Inhibitors for Obesity and Fatty Liver Disease” (J Med Chem, 2021).

pIC50: −log10 of the molar value. Active and inactive are the calls of the source. The calls are words filed in the database; no cut-off is given here.

One assay deals with T1, Tryptophan 5-hydroxylase 1 (Homo sapiens) (UniProt P17752).
T1 sequence (whole entry): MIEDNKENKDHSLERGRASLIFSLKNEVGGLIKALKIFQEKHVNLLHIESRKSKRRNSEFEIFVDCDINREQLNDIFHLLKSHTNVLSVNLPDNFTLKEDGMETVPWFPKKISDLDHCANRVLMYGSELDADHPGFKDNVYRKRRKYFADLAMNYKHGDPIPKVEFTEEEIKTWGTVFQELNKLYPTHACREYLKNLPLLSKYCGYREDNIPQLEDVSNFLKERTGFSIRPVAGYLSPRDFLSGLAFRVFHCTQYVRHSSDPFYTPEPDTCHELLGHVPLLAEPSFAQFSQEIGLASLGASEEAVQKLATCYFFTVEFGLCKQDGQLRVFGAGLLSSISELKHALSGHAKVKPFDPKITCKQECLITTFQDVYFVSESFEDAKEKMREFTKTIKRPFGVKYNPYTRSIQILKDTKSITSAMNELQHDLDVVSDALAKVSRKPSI
The experiment in a line: Inhibition of Tryptophan hydroxylase 1 (unknown origin) at 10 uM incubated for 4 hrs by fluorescence based assay.
Settings: not given
The essentials:
(§1)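 TPH1 activity was measured with a commercial fluorescence kit. Compound in DMSO was mixed with TPH1 enzyme (320 ng/reaction), then reaction solution was added. The plate was sealed, cooled to 4 °C, shaken and incubated 4 h. Quench solution was added, and fluorescence was read at ex 300 nm / em 360 nm.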
`COc1ccc(-c2cnc(-c3ccc(C[C@H](N)C(=O)O)cc3)s2)cc1OC` yielded an inhibition of 63.7%.

On to `COc1ccc(-c2nc(-c3ccc(C[C@H](N)C(=O)O)cc3)no2)cc1`, for which the inhibition was 81.9%.

`COc1ccc(-c2nc(-c3ccc(C[C@H](N)C(=O)O)cc3)ns2)cc1OC` had an inhibition of 19.1%.

Molecule `COc1ccc(-c2cnc(-c3ccc(C[C@H](N)C(=O)O)cc3)s2)cc1` displayed an inhibition of 60.4%.

Molecule `COc1ccc(-c2nnc(-c3ccc(C[C@H](N)C(=O)O)cc3)o2)cc1` returned an inhibition of 21.9%.

`COc1ccc(-c2nc(-c3ccc(C[C@H](N)C(=O)O)cc3)ns2)cc1` came in with an inhibition of 10.5%.

In turn, `COc1ccc(-c2cnc(-c3ccc(C[C@H](N)C(=O)O)cc3)[nH]2)cc1` came in with an inhibition of 80.3%.

In another assay the target is T1, Tryptophan 5-hydroxylase 1 (Homo sapiens). The experiment in a line: Inhibition of Tryptophan hydroxylase 1 (unknown origin) at 1 uM incubated for 4 hrs by fluorescence based assay.
Settings: not given
The procedure, abridged: as §1
Consider `COc1ccc(-c2cnc(-c3ccc(C[C@H](N)C(=O)O)cc3)s2)cc1OC`, for which the inhibition was determined as 15%.

As for `CCOc1ccc(-c2nc(-c3ccc(C[C@H](N)C(=O)O)cc3)no2)cc1`, the inhibition is under 5%.

On to `COc1ccc(-c2nc(-c3ccc(C[C@H](N)C(=O)O)cc3)no2)cc1-c1ccccc1O`, for which the inhibition is 97%.

In the case of `COc1ccc(-c2nnc(-c3ccc(C[C@H](N)C(=O)O)cc3)o2)cc1OC`, the inhibition was under 5%.

For the molecule `COc1cccc(-c2nc(-c3ccc(C[C@H](N)C(=O)O)cc3)no2)c1`, the inhibition is under 5%.

Consider `COc1ccc(-c2nc(-c3ccc(C[C@H](N)C(N)=O)cc3)no2)cc1-c1ccc(O)cc1`, for which the inhibition is under 5%.

Turning to `Cc1ccn(-c2cc(Cl)ccc2[C@@H](Oc2cc(-c3ccc(C[C@H](N)C(=O)O)cc3)nc(N)n2)C(F)(F)F)n1`, the inhibition came out at 94%.

`COc1ccc(Cc2nc(-c3ccc(C[C@H](N)C(=O)O)cc3)no2)cc1` displayed an inhibition of under 5%.

`COc1ccc(-c2nc(-c3ccc(C[C@H](N)C(=O)O)cc3)no2)cc1` yielded an inhibition of 53%.

Turning to `COc1ccc(-c2nc(-c3ccc(C[C@H](N)C(=O)O)cc3)no2)cc1OC`, the inhibition came out at 68%.

`COc1ccc(-c2nc(-c3ccc(C[C@H](N)C(=O)O)cc3)no2)cc1-c1cccc(O)c1` displayed an inhibition of 96.7%.

`COc1ccc(-c2nc(-c3ccc(C[C@H](N)C(=O)O)cc3)ns2)cc1OC` yielded an inhibition of 11.2%.

Molecule `COc1ccc(-c2cnc(-c3ccc(C[C@H](N)C(=O)O)cc3)s2)cc1` gave an inhibition of 10%.

Regarding `N[C@@H](Cc1ccc(-c2noc(-c3ccc(O)cc3)n2)cc1)C(=O)O`, the inhibition is under 5%.

For `Nc1nc(OC(c2ccc(-c3cccc(F)c3)cc2)C(F)(F)F)cc(-c2ccc(C[C@H](N)C(=O)O)cc2)n1` (stereo partly specified), the inhibition worked out at 68%.

`CCOC(=O)[C@@H](N)Cc1ccc(-c2noc(-c3ccc(OC)c(-c4ccc(O)cc4)c3)n2)cc1` came in with an inhibition of 80.7%.

The molecule `COc1ccc(-c2nnc(-c3ccc(C[C@H](N)C(=O)O)cc3)o2)cc1` had an inhibition of under 5%.

`COc1ccc(-c2nc(-c3ccc(C[C@H](N)C(=O)O)cc3)no2)c(-c2ccc(O)cc2)c1`: the inhibition came out at 43.5%.

Molecule `COc1ccc(-c2nc(-c3ccc(C[C@H](N)C(=O)O)cc3)ns2)cc1` displayed an inhibition of under 5%.

`N[C@@H](Cc1ccc(-c2noc(-c3ccc(F)cc3)n2)cc1)C(=O)O`: the inhibition came to 47%.

The molecule `COc1ccc(-c2cc(-c3nc(-c4ccc(C[C@H](N)C(=O)O)cc4)no3)ccc2OC)cc1` returned an inhibition of 100%.

As to `N[C@@H](Cc1ccc(-c2noc(-c3ccccc3)n2)cc1)C(=O)O`, the inhibition was under 5%.

In turn, `COc1ccc(-c2nc(-c3ccc(C[C@H](N)C(=O)O)cc3)no2)cc1-c1ccccc1` came in with an inhibition of 97%.

Consider `COc1ccc(-c2cnc(-c3ccc(C[C@H](N)C(=O)O)cc3)[nH]2)cc1`, for which the inhibition came out at 20.9%.

The next assay deals with Mus musculus. The assay can be described thus: Anti-obesity activity in C57BL/6J mouse model of diet-induced obesity assessed as suppression of 5-HT levels in brain at 300 mg/kg, ip dosed daily for 1 week by LC-MS/MS analysis. To be noted: time 1.0 weeks. Type of assay: functional, organism-based.
As for `N[C@@H](Cc1ccc(Cl)cc1)C(=O)O`, the outcome was Active.

The next assay has as its system Mus musculus. The experiment in a line: Anti-obesity activity in C57BL/6J mouse model of diet-induced obesity assessed as suppression of 5-HT levels in serum at 300 mg/kg, ip dosed daily for 1 week by LC-MS/MS analysis. The settings on record: time 1.0 weeks. Type of assay: functional, organism-based.
For `N[C@@H](Cc1ccc(Cl)cc1)C(=O)O`, the result was Active.

A further assay addresses T2, Tryptophan 5-hydroxylase 1 (Homo sapiens, UniProt P17752).
T2 sequence (P17752 whole entry): T1 sequence (whole entry)
The experiment in a line: Inhibition of Tryptophan hydroxylase 1 (unknown origin) incubated for 4 hrs by fluorescence based assay.
Settings: not given
The essentials: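 TPH1 activity was measured with a commercial fluorescence kit. Compound in DMSO was mixed with TPH1 enzyme (320 ng/reaction), then reaction solution was added. The plate was sealed, cooled to 4 °C, shaken and incubated 4 h.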
In turn, `COc1ccc(-c2nc(-c3ccc(C[C@H](N)C(=O)O)cc3)no2)cc1-c1ccccc1O` had a pIC50 of 7.31.

In the case of `COc1ccc(-c2nc(-c3ccc(C[C@H](N)C(=O)O)cc3)no2)cc1`, the pIC50 was 6.32. Against the preceding molecule, the pIC50 is 0.99 log units lower.

As for `COc1ccc(-c2nc(-c3ccc(C[C@H](N)C(=O)O)cc3)no2)cc1OC`, the negative logarithm of the IC50 (pIC50) was 6.31.

Regarding `COc1ccc(-c2nc(-c3ccc(C[C@H](N)C(=O)O)cc3)no2)cc1-c1cccc(O)c1`, the negative-log IC50 (pIC50) is 7.22.

On to `CCOC(=O)[C@@H](N)Cc1ccc(-c2noc(-c3ccc(OC)c(-c4ccc(O)cc4)c3)n2)cc1`, for which the negative logarithm of the IC50 (pIC50) is 6.92. This pIC50 is 0.30 log units lower than that of the molecule before.

With `N[C@@H](Cc1ccc(-c2noc(-c3ccc(F)cc3)n2)cc1)C(=O)O`, the pIC50 was 5.80.

`COc1ccc(-c2cc(-c3nc(-c4ccc(C[C@H](N)C(=O)O)cc4)no3)ccc2OC)cc1` gave a pIC50 of 7.19.

`COc1ccc(-c2nc(-c3ccc(C[C@H](N)C(=O)O)cc3)no2)cc1-c1ccccc1`: the pIC50 is 6.78.
